Bioassay records from PubChem BioAssay.
Plk1 PBD FP: Plk1 polo box domain binding inhibitors, primary screen, biochemical, fluorescence polarization; inhibition, %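 (tested at about 20 µM)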; 97,000 compounds, 0.13% hits; Plk1 PBD phosphopeptide binding; Serine/threonine-protein kinase PLK1 (Homo sapiens), P53350; in the data active = inhibition above about 34%, passing the limit was not always enough
Target sequence (P53350 whole entry, looked up, the tested form may be a part): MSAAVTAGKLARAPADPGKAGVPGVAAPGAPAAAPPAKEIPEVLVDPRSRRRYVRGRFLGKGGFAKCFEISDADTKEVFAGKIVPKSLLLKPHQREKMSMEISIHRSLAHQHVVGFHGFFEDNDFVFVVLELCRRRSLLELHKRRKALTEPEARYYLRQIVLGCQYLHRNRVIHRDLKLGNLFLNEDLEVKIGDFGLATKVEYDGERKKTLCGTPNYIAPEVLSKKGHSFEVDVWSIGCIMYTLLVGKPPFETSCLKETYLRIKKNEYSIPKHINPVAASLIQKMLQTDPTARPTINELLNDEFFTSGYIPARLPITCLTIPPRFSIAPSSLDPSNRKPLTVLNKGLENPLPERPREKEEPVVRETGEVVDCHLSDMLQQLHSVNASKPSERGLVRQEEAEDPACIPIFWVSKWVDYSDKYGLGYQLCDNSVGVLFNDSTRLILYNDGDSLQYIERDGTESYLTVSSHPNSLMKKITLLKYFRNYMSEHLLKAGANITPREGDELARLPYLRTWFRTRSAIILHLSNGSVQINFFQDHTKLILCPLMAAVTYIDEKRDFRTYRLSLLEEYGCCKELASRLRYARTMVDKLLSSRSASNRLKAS
HIV Rev-RRE inh: HIV-1 Rev-RRE binding inhibitors, primary screen, biochemical, FRET, protein-RNA interaction. 97,000 compounds, 0.79% hits. Rev peptide-RRE RNA binding. AID 704, 2007. inhibition, % at 8 µM. P05866;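 active = inhibition above the screen-wide mean plus 3 SD, cut at about 35% in these data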;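 note: 0% = median DMSO wells and 100% = median Neomycin B control wells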
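Assay system: Rev peptide and RRE RNA, both fluorescently labelled; times: 5 min preincubation and 15 min binding, 25 °C; detection: FRET, ex 480 nm, em 540 and 671 nm; read-out basis: % inhibition from 671/540 nm acceptor-to-donor ratio, scaled between controls; benchmarks: DMSO low control, neomycin B high control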
EphB4 ephrin blk: EphB4-ephrin-B2 interaction antagonists, primary screen, biochemical, TNYL-RAW peptide probe, fluorescence polarization. inhibition, % at 7 µM. 97,000 compounds, 0.15% hits. EphB4 LBD / TNYL-RAW-Alexa532 peptide;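 active = inhibition above the screen-wide mean inhibition plus 3 SD, cut at about 15% in these data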;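 note: 0% = DMSO wells and 100% = excess unlabeled TNYL-RAW peptide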
PLK1 inh: human PLK1 kinase inhibitors, primary screen, biochemical, TR-FRET. recombinant PLK1 kinase, TR-FRET peptide phosphorylation. inhibition, % at 10 µM. 97,000 compounds, 0.53% hits;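 active = inhibition of 50% or more in the single-concentration screen; inactive = inhibition below 50%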;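 note: 0% = DMSO max control and 100% = H-89 dihydrochloride min control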
PostGolgi ctrl: growth inhibition of yeast control strain, primary screen, counter-screen for post-Golgi transport modulator project | inhibition, % at 10 µM | AID 738, 2007 | efflux-deficient yeast background strain, growth absorbance A615, 16 h | 98,000 compounds, 5% hits
PostGolgi yeast: phenotypic screen on post-Golgi transport, primary screen. post-Golgi transport phenotypic cell assay. inhibition, % at 10 µM. 98,000 compounds, 0.9% hits;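 note: yeast cells grown in 1536-well plates; yeast grown about 18 h at 30C before absorbance read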
Active calls of the source: *; nt = no result given; [ ] = dose if it differs, or a comment. Most compounds without a hit are left out; they make up all but 6.4% or so of the library. Cut-off read from the data, not from the text of the source, unless noted: active = inhibition above about 30%; inactive = the rest.

SMILES	Plk1 PBD FP	HIV Rev-RRE inh	EphB4 ephrin blk	PLK1 inh	PostGolgi ctrl	PostGolgi yeast
Cc1c([N+](=O)[O-])c(C(=O)N2CCCC2)nn1C	19.8	3.1	5.9	-9.9	42.0*	-3.5
O=C(CN(Cc1ccccc1F)S(=O)(=O)c1ccc(Cl)cc1)NCCCO	-6.6	1.5	-5.3	-14.0	1.6	1.3
O=C(NCc1ccc2c(c1)OCO2)c1ccc(CN2CCOCC2)cc1	0.4	0.6	-2.3	0.3	32.9*	3.5
COc1ccccc1-n1nnnc1SCC(=O)NC1CCCC1	14.1	8.5	7.1	-15.9	41.6*	-1.6
Cc1ccc(OCCN2CCN(c3ncnc4sc(C)c(C)c34)CC2)cc1	-3.8	7.4	11.5	2.2	20.1	0.1
CC(=O)NCC1=C(NC(C)=O)C2CC1C(C)(C)C2C (centres undefined)	17.7	1.2	-2.6	-0.5	6.1	6.5
CN(C)c1nc(N2CCOCC2)nc(N(c2ccccc2)c2ccccc2)n1	-8.1	5.4	0.9	-9.7	19.1	-6.5
c1ccc2c(c1)ncn2CCCCOc1ccc2c(c1)CCC2	7.6	20.5	-5.5	-23.9	37.3*	4.1
Oc1ccc2ccccc2c1C=Nc1ccc(N2CCOCC2)cc1	-32.5	71.8*[fluorescence artefact?]	4.4	3.1	-1.9	-3.5
Nc1c(C(=O)C2CC2)sc2nc(-c3ccccc3)cc(C(F)(F)F)c12	17.5	111.6*[fluorescence artefact?]	2.1	-29.2	nt	nt
CS(=O)(=O)c1sc2nc(-c3cccs3)cc(-c3ccccc3)c2c1N	-14.0	36.0*	-3.0	-6.9	5.9	0.3
NS(=O)(=O)c1ccc(CCNC2CC(=O)N(Cc3ccccc3)C2=O)cc1 (centres undefined)	-0.9	1.1	-0.4	-10.5	32.3*	-2.8
O=c1c2ccccc2nc(SCc2nc(-c3ccccc3)no2)n1-c1ccc(F)cc1	nt	nt	nt	nt	11.4	1.0
Cc1cccc(N2CCN(C(=O)Cc3cn(C)c4ccccc34)CC2)c1C	-7.5	21.8	-6.2	-1.7	43.5*	7.7
Cc1ccccc1Cn1c(-c2cncs2)nc2ccccc21	-14.4	17.1	3.1	-4.5	35.4*	23.9
Cc1cc(C)c(C#N)c(SCC(=O)N2CCN(Cc3ccccc3)CC2)n1	12.5	7.7	2.5	-9.1	31.4*	16.3
CCOC(=O)c1cc(CC)sc1NC(=O)c1ccc(N2CCOCC2)c([N+](=O)[O-])c1	-1.2	3.8	3.6	-11.3	2.9	2.9
Cc1nc2ccc(NC(=O)C3CCN(S(=O)(=O)c4cccs4)CC3)cc2s1	14.2	9.4	4.4	53.5*	3.9	2.8
Cn1c(-c2cccc(Br)c2)cnc1NCc1cccnc1	-8.2	2.4	7.0	10.2	-0.3	0.4
COC(=O)c1c(NS(=O)(=O)Cc2ccccc2)sc2c1CCCC2	9.1	-6.8	1.3	-6.1	41.4*	-5.3
Cc1cc(C(=O)CSc2nc3ccccc3c(=O)n2C)c(C)n1Cc1ccc2c(c1)OCO2	-16.0	8.9	-2.7	-483.8	16.1	6.7
COC(=O)Cn1nnc(-c2cccc(OC)c2)n1	-31.4	-1.9	-6.1	-6.8	20.4	5.0
Brc1ccccc1-c1nnc2sc(Cc3ccccc3)nn12	-8.5	4.5	1.7	0.9	25.1	8.5
CC(=O)N1CCN=C1SCc1c(F)cccc1Cl	25.7	3.5	-1.9	-27.8	32.0*	3.2
CCOc1cccc(-c2nnc3sc(C4CCCCC4)nn23)c1	-4.7	7.7	-1.2	-8.7	33.4*	-3.1
SMILES	Plk1 PBD FP	HIV Rev-RRE inh	EphB4 ephrin blk	PLK1 inh	PostGolgi ctrl	PostGolgi yeast
O=C1CC(c2cccc(Cl)c2)c2cc3c(cc2N1)CCC3 (centres undefined)	5.3	10.1	-1.5	-14.5	88.9*	0.8
Fc1ccccc1CSc1nnc(-c2cnccn2)n1Cc1ccco1	0.2	7.1	2.1	-0.9	16.8	6.4
CCC(=O)NCCn1ccc2ccccc21	-10.4	4.0	-9.6	-17.5	1.8	11.7
CCC(=O)N1CCN(c2ccccc2NC(=O)COc2cc(C)ccc2C(C)C)CC1	1.4	9.1	10.6	-8.4	22.2	-5.2
Cc1cccc(N2CCN(C(=O)Cn3cccc3)CC2)c1C	-8.9	1.8	-1.0	-13.2	8.3	4.0
COc1ccc(Cc2nn3c(-c4cc(OC)c(OC)c(OC)c4)nnc3s2)cc1	8.3	10.1	-7.5	-9.7	35.5*	19.3
CNC(=O)CN(C#N)c1nc(N(C)C)nc(N(C)C)n1	-17.0	4.9	7.9	-10.8	nt	nt
CCC(=O)NCCc1nc2ccccc2n1Cc1ccccc1	-6.5	5.0	1.9	-8.8	nt	nt
C/C(=C/C(=O)NCc1ccccc1)C(=O)O	-14.4	4.6	-8.0	-9.0	-4.8	5.0
CCN(CC)c1ccc(/C=C2\C(=O)N(c3ccc([N+](=O)[O-])cc3)N=C2N2CCOCC2)cc1	-16.5	6.5	-0.5	-21.7	nt	nt
COc1cc2c(cc1NC(=O)CSc1nnc(Cc3cccs3)n1C)oc1ccccc12	-9.8	3.7	1.6	-8.4	34.6*	-9.0
Cc1c(C(=O)Nc2nccs2)sc2nc(-c3cccs3)cc(C(F)(F)F)c12	2.9	-1.6	-6.0	-7.4	-9.6	-5.1
CSc1nc2nccc(-c3ccc(-c4ccccc4)cc3)n2n1	1.9	7.5	-2.7	5.8	-0.4	5.7
CCNc1nc(NC(C)C)nc(N(C#N)CCOc2ccc(Cl)cc2Cl)n1	-16.8	6.4	-7.1	-11.4	38.7*	9.7
Cc1ccc(N2C(=O)C(O)(C(F)(F)F)C3=C2CC(C)(C)CC3=O)cc1C (centres undefined)	3.2	-4.2	16.5*	-6.6	-7.3	0.0
O=C1CCCC2=C1C(c1ccsc1)CC(=O)N2c1ccccc1 (centres undefined)	14.2	3.7	1.2	-2.2	-8.6	-7.7
CC(C)CNc1nc(Oc2ccc(=O)n(C)n2)nc(N2CCOCC2)n1	-23.7	1.5	-1.6	-0.5	3.3	32.3*
O=C(CCSc1ccccc1)NCCN1CCOCC1	-17.0	10.3	-1.9	-10.2	39.0*	-4.3
CCOc1cc(N2CCOCC2)c(OCC)cc1NC(=O)CN1C(=O)NC2(CCc3ccccc32)C1=O (centres undefined)	-6.9	-5.8	7.9	-11.1	4.4	-0.3
CCOC(=O)c1ccc(NC(=O)C2(c3ccccc3)CCOCC2)cc1	15.3	13.9	7.1	-4.7	nt	nt
CCCNC(=O)NC(C(=O)OC)C12CC3CC(CC(C3)C1)C2 (centres undefined)	-10.3	-1.1	-5.0	-4.8	7.2	17.2
